# From ChEMBL document CHEMBL3779767, “Identification of potent and selective MTH1 inhibitors” (Bioorg Med Chem Lett, 2016)
# Activity calls are given as the source filed them. No cut-off for these calls is given here.
# What was measured:
# SW480 [1] = test: Antiproliferative activity against human SW480 cells assessed as change in phenotypic response; type: functional, cell-based
# [2] = Permeability across MDCK cells; type: ADME, cell-based, Canis lupus familiaris; conditions: dog, read-out: permeability
# In short: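 Measured across a confluent MDCK cell monolayer; apparent permeability is reported together with the efflux ratio.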
# A549 [3] = test: Antiproliferative activity against human A549 cells assessed as change in phenotypic response; type: functional, cell-based
# [4] = Cytotoxicity against human 293T cells assessed as change in phenotypic response; type: cell-based; conditions: hek-293t
# NCI-H460 [5] = test: Antiproliferative activity against human NCI-H460 cells assessed as change in phenotypic response; type: functional, cell-based
# HeLa [6] = test: Antiproliferative activity against human HeLa cells assessed as change in phenotypic response; type: functional, cell-based
# [7] = Efflux ratio of permeability in MDCK cells; type: ADME, cell-based, Canis lupus familiaris; conditions: dog
# In short: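 Permeability measured across a confluent MDCK cell monolayer, with the efflux ratio reported alongside the permeability value.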
# U2OS [8] = test: Antiproliferative activity against human U2OS cells assessed as change in phenotypic response; type: functional, cell-based
# Liver microsome [9] = test: Intrinsic clearance in human liver microsomes at 1 uM up to 40 mins by LC-MS/MS analysis; type: ADME
# [10] = Cytotoxicity against human WI38 cells assessed as change in phenotypic response; type: cell-based; conditions: wi-38
# MDA-MB-231 [11] = test: Antiproliferative activity against human MDA-MB-231 cells assessed as change in phenotypic response; type: functional, cell-based
# [12] = Plasma protein binding in human plasma at 10 uM after 4 hrs by LC-MS/MS analysis; type: ADME, cell-free; conditions: read-out: PPB (converted)
# SAOS-2 [13] = test: Antiproliferative activity against human Saos2 cells assessed as change in phenotypic response; type: functional, cell-based
# HMEC [14] = test: Cytotoxicity against human HMEC cells assessed as change in phenotypic response; type: cell-based
# HCT-116 [15] = test: Antiproliferative activity against human HCT116 cells assessed as change in phenotypic response; type: functional, cell-based
# MRC5 [16] = test: Cytotoxicity against human MRC5 cells assessed as change in phenotypic response; type: cell-based
# BJ [17] = test: Cytotoxicity against human BJ cells assessed as change in phenotypic response; type: cell-based
# HeLa [18] = test: Antiproliferative activity against human HeLa cells assessed as change in phenotypic response measured after prolonged treatment; type: functional, cell-based
# BJ [19] = test: Cytotoxicity against human BJ cells assessed as change in phenotypic response measured after prolonged treatment; type: cell-based
# [20] = Half life in rat plasma; type: ADME, cell-free
# In short: (§1)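 Plasma stability was measured in human and rat plasma, with half-life reported in hours.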
# [21] = Half life in human plasma; type: ADME, cell-free; in short: as §1
# NCI-H460 [22] = test: Antiproliferative activity against human NCI-H460 cells assessed as change in phenotypic response measured after prolonged treatment; type: functional, cell-based
# HMEC [23] = test: Cytotoxicity against human HMEC cells assessed as change in phenotypic response up to 50 uM; type: cell-based
# MDA-MB-231 [24] = test: Antiproliferative activity against human MDA-MB-231 cells assessed as change in phenotypic response measured after prolonged treatment; type: functional, cell-based
# MRC5 [25] = test: Cytotoxicity against human MRC5 cells assessed as change in phenotypic response up to 50 uM; type: cell-based
# A549 [26] = test: Antiproliferative activity against human A549 cells assessed as change in phenotypic response up to 50 uM; type: functional, cell-based
# HCT-116 [27] = test: Antiproliferative activity against human HCT116 cells assessed as change in phenotypic response up to 50 uM; type: functional, cell-based
# SAOS-2 [28] = test: Antiproliferative activity against human Saos2 cells assessed as change in phenotypic response measured after prolonged treatment; type: functional, cell-based
# A549 [29] = test: Antiproliferative activity against human A549 cells assessed as change in phenotypic response measured after prolonged treatment; type: functional, cell-based
# SW480 [30] = test: Antiproliferative activity against human SW480 cells assessed as change in phenotypic response up to 50 uM; type: functional, cell-based
# NCI-H460 [31] = test: Antiproliferative activity against human NCI-H460 cells assessed as change in phenotypic response up to 50 uM; type: functional, cell-based
# U2OS [32] = test: Antiproliferative activity against human U2OS cells assessed as change in phenotypic response up to 50 uM; type: functional, cell-based
# HCT-116 [33] = test: Antiproliferative activity against human HCT116 cells assessed as change in phenotypic response measured after prolonged treatment; type: functional, cell-based
# UOK 262 [34] = test: Antiproliferative activity against human UOK 262 cells assessed as change in phenotypic response measured after prolonged treatment; type: functional, cell-based
# HMEC [35] = test: Cytotoxicity against human HMEC cells assessed as change in phenotypic response measured after prolonged treatment; type: cell-based
# BJ [36] = test: Cytotoxicity against human BJ cells assessed as change in phenotypic response up to 50 uM; type: cell-based
# NCI-H358 [37] = test: Antiproliferative activity against human NCI-H358 cells assessed as change in phenotypic response up to 50 uM; type: functional, cell-based
# [38] = Cytotoxicity against human WI38 cells assessed as change in phenotypic response measured after prolonged treatment; type: cell-based; conditions: wi-38
# [39] = Cytotoxicity against human 293T cells assessed as change in phenotypic response measured after prolonged treatment; type: cell-based; conditions: hek-293t
# [40] = Cytotoxicity against human 293T cells assessed as change in phenotypic response up to 50 uM; type: cell-based; conditions: hek-293t
# SW480 [41] = test: Antiproliferative activity against human SW480 cells assessed as change in phenotypic response measured after prolonged treatment; type: functional, cell-based
# [42] = Plasma protein binding in human; type: ADME, cell-free; conditions: read-out: PPB (converted)
# MRC5 [43] = test: Cytotoxicity against human MRC5 cells assessed as change in phenotypic response measured after prolonged treatment; type: cell-based
# SAOS-2 [44] = test: Antiproliferative activity against human Saos2 cells assessed as change in phenotypic response up to 50 uM; type: functional, cell-based
# NCI-H358 [45] = test: Antiproliferative activity against human NCI-H358 cells assessed as change in phenotypic response measured after prolonged treatment; type: functional, cell-based
# [46] = Intrinsic clearance in mouse liver microsomes; type: ADME
# [47] = Half life in mouse liver microsomes; type: ADME
# In short: (§2)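 Incubated with human or mouse liver microsomes; the read-out was intrinsic clearance alongside half-life, given in hours.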
# UOK 262 [48] = test: Antiproliferative activity against human UOK 262 cells assessed as change in phenotypic response up to 50 uM; type: functional, cell-based
# [49] = Half life in human liver microsomes; type: ADME; in short: as §2
# Liver microsome [50] = test: Intrinsic clearance in human liver microsomes; type: ADME
# U2OS [51] = test: Antiproliferative activity against human U2OS cells assessed as change in phenotypic response measured after prolonged treatment; type: functional, cell-based
# MDA-MB-231 [52] = test: Antiproliferative activity against human MDA-MB-231 cells assessed as change in phenotypic response up to 50 uM; type: functional, cell-based
# [53] = Cytotoxicity against human WI38 cells assessed as change in phenotypic response up to 50 uM; type: cell-based; conditions: wi-38
# HeLa [54] = test: Antiproliferative activity against human HeLa cells assessed as change in phenotypic response up to 50 uM; type: functional, cell-based
structure (smiles),measurement,setting,value
CNc1cc(-c2cccc(Cl)c2Cl)nc(N)n1,Activity,SW480 [1],Active
same,Papp,[2],30 ×10⁻⁶ cm/s
same,Activity,A549 [3],Active
same,Activity,[4],Toxic
same,Activity,NCI-H460 [5],Active
same,Activity,HeLa [6],Active
same,efflux ratio,[7],0.8
same,Activity,U2OS [8],Active
same,CLH,Liver microsome [9],54 µL/min/mg
same,Activity,[10],Toxic
same,Activity,MDA-MB-231 [11],Active
same,"fraction unbound at 4 h, 10 µM",[12],0.08
same,Activity,SAOS-2 [13],Active
same,Activity,HMEC [14],Toxic
same,Activity,HCT-116 [15],Active
same,Activity,MRC5 [16],Toxic
same,Activity,BJ [17],Toxic
Cc1cnc(N)nc1OCC(C)(C)C,Papp,[2],37 ×10⁻⁶ cm/s
same,Activity,HeLa [18],inactive
same,Activity,BJ [19],Non-toxic
same,half-life,[20],20 h
same,half-life,[21],19 h
same,Activity,NCI-H460 [22],inactive
same,Activity,HMEC [23],Non-toxic
same,Activity,MDA-MB-231 [24],inactive
same,Activity,MRC5 [25],Non-toxic
same,Activity,A549 [26],inactive
same,Activity,HCT-116 [27],inactive
same,Activity,SAOS-2 [28],inactive
same,Activity,A549 [29],inactive
same,Activity,SW480 [30],inactive
same,Activity,NCI-H460 [31],inactive
same,efflux ratio,[7],0.8
same,Activity,U2OS [32],inactive
same,Activity,HCT-116 [33],inactive
same,Activity,UOK 262 [34],inactive
same,Activity,HMEC [35],Non-toxic
same,Activity,BJ [36],Non-toxic
same,Activity,NCI-H358 [37],inactive
same,Activity,[38],Non-toxic
same,Activity,[39],Non-toxic
same,Activity,[40],Non-toxic
same,Activity,SW480 [41],inactive
same,fraction unbound,[42],0.06
same,Activity,MRC5 [43],Non-toxic
same,Activity,SAOS-2 [44],inactive
same,Activity,NCI-H358 [45],inactive
same,CLH,[46],280 µL/min/mg
same,half-life,[47],0.3 h
same,Activity,UOK 262 [48],inactive
same,half-life,[49],0.5 h
same,CLH,Liver microsome [50],82 µL/min/mg
same,Activity,U2OS [51],inactive
same,Activity,MDA-MB-231 [52],inactive
same,Activity,[53],Non-toxic
same,Activity,HeLa [54],inactive
Nc1nc(NC2CC2)cc(-c2cccc(Cl)c2Cl)n1,Activity,SW480 [1],Active
same,Activity,A549 [3],Active
same,Activity,[4],Toxic
same,Activity,NCI-H460 [5],Active
same,Activity,HeLa [6],Active
same,Activity,U2OS [8],Active
same,Activity,[10],Toxic
same,Activity,MDA-MB-231 [11],Active
same,Activity,SAOS-2 [13],Active
same,Activity,HMEC [14],Toxic
same,Activity,HCT-116 [15],Active
same,Activity,MRC5 [16],Toxic
same,Activity,BJ [17],Toxic
